The target of assay [1] is T1, Peroxisome proliferator-activated receptor gamma (Homo sapiens) (UniProt P37231).
T1 sequence (whole entry): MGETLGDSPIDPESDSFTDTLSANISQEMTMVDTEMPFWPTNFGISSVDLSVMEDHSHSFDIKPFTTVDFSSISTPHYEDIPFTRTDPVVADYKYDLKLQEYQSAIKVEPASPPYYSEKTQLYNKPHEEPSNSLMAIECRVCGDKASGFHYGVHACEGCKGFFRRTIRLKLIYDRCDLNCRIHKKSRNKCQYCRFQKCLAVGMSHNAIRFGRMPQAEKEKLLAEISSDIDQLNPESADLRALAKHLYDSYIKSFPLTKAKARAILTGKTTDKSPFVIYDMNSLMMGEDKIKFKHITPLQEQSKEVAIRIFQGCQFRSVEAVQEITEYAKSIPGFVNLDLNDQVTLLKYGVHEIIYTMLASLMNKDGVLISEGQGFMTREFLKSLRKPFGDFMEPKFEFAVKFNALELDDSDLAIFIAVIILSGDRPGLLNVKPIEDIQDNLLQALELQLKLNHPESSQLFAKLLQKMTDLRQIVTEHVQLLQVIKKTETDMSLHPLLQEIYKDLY
In words: Binding affinity to GST-tagged PPARgamma LBD at 50 uM after 4 hrs by TR-FRET competitive binding assay. A digest of the protocol:
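LanthaScreen TR-FRET competitive binding. Mix of 0.5 nM GST-tagged PPAR-γ LBD, 5 nM terbium anti-GST antibody and 5 nM Fluormone Pan-PPAR Green tracer, with compound at 50 µM and DMSO solvent control. Incubated 4 h in the dark. Read as the 520/495 nm emission ratio (counting 0.1 s, integration 20 µs). Mean + s.d., n = 3.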

Assay [2] concerns the target Peroxisome proliferator-activated receptor gamma (Homo sapiens) (UniProt P37231). In words: Agonist activity at PPARgamma in rat Ac2F cells assessed as luciferase activity after 6 hrs by reporter gene assay.
The target is the same in assay [3]. Put plainly: Agonist activity at PPARgamma in rat Ac2F cells assessed as luciferase activity at 0.1 to 10 uM after 6 hrs by reporter gene assay.

The values that follow come from ChEMBL document CHEMBL2057138, “Design and synthesis of marine fungal phthalide derivatives as PPAR-γ agonists” (Bioorg Med Chem, 2012).

The source made the active and inactive calls. The calls are words filed in the database; no cut-off is given here.

With `O=C1OC(=O)c2c(O)cccc21`, the outcome in assay [1] was Active.

As for `CCCCCCCCC1(O)OC(=O)c2cccc(O)c21` (stereo not given), the result in assay [1] was inactive.

`O=C1OC(=O)c2ccccc21`: the outcome in assay [1] was inactive.

For the compound `CCCCCCCCC1OC(=O)c2c(O)cccc21` (racemic), the outcome in assay [1] and in assay [3] was Active. Further, the Activity result in assay [2] was “Dose-dependent effect”.

In the case of `CCCCCCCCCC(=O)Oc1cccc2c1C(=O)OC2=O`, the result in assay [1] was inactive.

For the compound `O=C1OC(=O)c2c1cccc2[N+](=O)[O-]`, the result in assay [1] was inactive.

As to `CCCCCCCCC1(O)OC(=O)c2c(OCc3ccccc3)cccc21` (stereo not given), in assay [1], the outcome was inactive.

In the case of `CCCCCCCCC1OC(=O)c2c(OC)cccc21` (stereo not given), in assay [1], the result was inactive.

With `CCCCCCCCC1(OCc2ccccc2)OC(=O)c2c(OCc3ccccc3)cccc21` (stereo not given), the result in assay [1] was inactive.

As to `CCCCCCCCOC(=O)c1cccc(O)c1C(=O)O`, in assay [1], the result was Active.

For the compound `CCCCCCCCC1(OC)OC(=O)c2c(OCc3ccccc3)cccc21` (stereo not given), the outcome in assay [1] was inactive.

As to `CCCCCCCCOC(=O)c1cccc([N+](=O)[O-])c1C(=O)O`, in assay [1], the result was Active.

With `CN(CCOc1ccc(CC2SC(=O)NC2=O)cc1)c1ccccn1` (stereo not given), the result in assay [1] was Active.

Take `CCCCCCCCC1(O)OC(=O)c2c(O)cccc21` (stereo not given): the result in assay [1] was inactive.

On to `CCCCCCCCC1OC(=O)c2cccc(O)c21` (stereo not given), for which the result in assay [1] and in assay [3] was Active.

For `CCCCCCCCC1(CCCCCCCC)OC(=O)c2c(O)cccc21`, the result in assay [1] was inactive.

Regarding `CCCCCCCCC1(CCCCCCCC)OC(=O)c2cccc(O)c21`, the result in assay [1] was inactive.
